{"source": "ChEMBL document CHEMBL4325899", "about": "“Synthesis and photocytotoxic activity of [1,2,3]triazolo[4,5-h][1,6]naphthyridines and [1,3]oxazolo[5,4-h][1,6]naphthyridines” (Eur J Med Chem, 2019)", "key": {"[1]": {"system": "MCF7", "test": "Induction of lysosomal activation in human MCF7 cells at 400 nM after 6 hrs under UV-irradiation by Lysotracker Green DND 26 staining-based confocal microscopic analysis", "type": "functional, cell-based", "summary_of_the_method": "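MCF7 cells (4x10^5) on glass slides for 24 h. Medium replaced with phenol red- and serum-free medium containing LysoTracker Green DND-26 (175 nM) for 45 min. Compound then added and cells irradiated at 365 nm (1.5 J/cm2). Cells then PBS-washed, fixed in 2% PFA and mounted. Acidic compartments imaged by confocal microscopy (ex 488, em 500–530 nm) against non-irradiated and untreated controls.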"}, "[2]": {"system": "MCF7", "test": "Induction of ROS generation in human MCF7 cells at 0.4 uM preincubated for 30 mins followed by irradiation at 1.5 J/cm2 for 2 hrs by H2DCFDA probe-based fluorescence assay (reference value: 100%)", "type": "functional", "summary_of_the_method": "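MCF7 cells (3x10^4/well) seeded 24 h ahead to 80–90% confluence. Compound given for 30 min in phenol red- and serum-free medium. H2DCFDA (10 µM) added 15 min before irradiation at ~365 nm, 1.5 J/cm2. Fluorescence read 2 h after light (ex 485, em 535 nm) as % of untreated irradiated controls. Non-irradiated plates run alongside; three independent experiments.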"}, "[3]": {"system": "MCF7", "test": "Induction of mitochondrial dysfunction in human MCF7 cells assessed as mitochondria fusion at 400 nM after 6 hrs in presence of UV irradiation by Mitotracker Orange CMTM-ROS staining-based confocal microscopic analysis", "type": "functional, cell-based", "summary_of_the_method": "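MCF7 cells (4x10^5) on glass slides for 24 h. Live-labelled with MitoTracker Orange CMTM-ROS (150 nM) for 45 min in phenol red- and serum-free medium. Compound then added and cells irradiated at 365 nm (1.5 J/cm2). Fixed in 2% PFA and nuclei counterstained. Mitochondrial network morphology imaged by confocal microscopy (ex 543, em 560–620 nm) 6 h post-treatment, with untreated, irradiated and non-irradiated controls.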"}}, "note": "The source made the active and inactive calls. The calls are words filed in the database; no cut-off is given here.", "data": [{"smiles": "CCCCCCCCCCCCCC(=O)O[C@@H]1[C@@H](C)[C@@]2(O)[C@@H](C=C(CO)C[C@]3(O)C(=O)C(C)=C[C@@H]23)[C@@H]2C(C)(C)[C@]12OC(C)=O", "note": "[PHORBOL MYRISTATE ACETATE]", "values": [{"measurement": "Activity", "setting": "[1]", "value": "Active"}, {"measurement": "Activity", "setting": "[2]", "value": 120, "unit": "%"}, {"measurement": "Activity", "setting": "[3]", "value": "Active"}]}]}
